Reference: ChEMBL document CHEMBL4330063, “New naphthopyran analogues of LY290181 as potential tumor vascular-disrupting agents” (Eur J Med Chem, 2019)
pIC50: −log10 of the molar value. Calls of active or inactive are those of the source. The rule behind the calls is not given here.

Tests used:
[1] = system: 518A2; assay: Antiproliferative activity against human 518A2 cells after 72 hrs by MTT assay; type: functional, cell-based; settings: for pIC50: 518A2, 72 h
Procedure, shortened: (§1)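 MTT read-out after 72 h of continuous exposure. Viability is expressed as percentage of viable cells relative to untreated controls. IC50 comes from dose-response curves. Values are means±SD of four independent experiments (two for some entries). DMSO was below 1%, with vehicle controls at equal DMSO. Precipitation was excluded spectrometrically and microscopically.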

[2] = system: HT-29; assay: Antiproliferative activity against human HT-29 cells after 72 hrs by MTT assay; type: functional, cell-based; settings: HT-29, 72 h; procedure, shortened: as §1
[3] = system: A2780; assay: Antiproliferative activity against human A2780 cells after 72 hrs by SRB assay; type: functional, cell-based; settings: A2780, 72 h
Procedure, shortened: (§2)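 Ovarian A2780 and cisplatin-resistant A2780cis cells were exposed for 72 h and stained with SRB. IC50 comes from dose-response curves, as means±SD of three independent experiments. Final DMSO was below 1%, with matched vehicle controls.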

[4] = Antiproliferative activity against human A2780cis cells after 72 hrs by SRB assay; type: functional, cell-based; procedure, shortened: as §2
[5] = system: DLD-1; assay: Antiproliferative activity against human DLD1 cells after 72 hrs by MTT assay; type: functional, cell-based; settings: DLD-1, 72 h; procedure, shortened: as §1
[6] = system: EA.hy 926; assay: Antiproliferative activity against human EAhy926 cells after 72 hrs by MTT assay; type: functional, cell-based; settings: EA.hy 926, 72 h; procedure, shortened: as §1
[7] = system: PANC-1; assay: Antiproliferative activity against human PANC1 cells after 72 hrs by MTT assay; type: functional, cell-based; settings: PANC-1, 72 h; procedure, shortened: as §1
[8] = system: HCT-116; assay: Antiproliferative activity against human HCT116 cells after 72 hrs by MTT assay; type: functional, cell-based; settings: HCT-116, 72 h; procedure, shortened: as §1
[9] = Antiproliferative activity against human KB-V1/Vbl cells after 72 hrs by MTT assay; type: functional, cell-based; procedure, shortened: as §1
[10] = Antiproliferative activity against human MCF7/Topo cells after 72 hrs by MTT assay; type: functional, cell-based; procedure, shortened: as §1
[11] = system: EA.hy 926; assay: Antiangiogenic activity against human EAhy926 cells assessed as inhibition of tube formation on matrigel at 100 nM after 24 hrs by light microscopic analysis; type: functional, cell-based
Procedure, shortened: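 Ea.Hy926 endothelial hybrid cells were seeded on matrigel with compound and examined for tubular/cord-like network formation versus untreated controls. Viability under the same conditions was checked in parallel by MTT to exclude cytotoxic effects.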

[12] = system: EA.hy 926; assay: Cytotoxicity against human EAhy926 cells at 100 nM after 24 hrs by MTT assay relative to control; type: cell-based; settings: ea.hy 926, 24 h, 0.1 µM
[13] = system: HT-29; assay: Cell cycle arrest in human HT-29 cells assessed as accumulation of cells at sub G1 phase at 100 nM after 24 hrs by propidium iodide staining-based flow cytometric analysis (reference value: 1.2 +/- 0.3%); type: functional
[14] = system: HT-29; assay: Cell cycle arrest in human HT-29 cells assessed as accumulation of cells at sub G1 phase at 250 nM after 24 hrs by propidium iodide staining-based flow cytometric analysis (reference value: 1.2 +/- 0.3%); type: functional
[15] = system: HT-29; assay: Cell cycle arrest in human HT-29 cells assessed as accumulation of cells at sub G1 phase at 350 nM after 24 hrs by propidium iodide staining-based flow cytometric analysis (reference value: 1.2 +/- 0.3%); type: functional
[16] = system: HT-29; assay: Cell cycle arrest in human HT-29 cells assessed as accumulation of cells at G1 phase at 100 nM after 24 hrs by propidium iodide staining-based flow cytometric analysis (reference value: 75.1 +/- 1.1%); type: functional
[17] = system: HT-29; assay: Cell cycle arrest in human HT-29 cells assessed as accumulation of cells at G1 phase at 250 nM after 24 hrs by propidium iodide staining-based flow cytometric analysis (reference value: 75.1 +/- 1.1%); type: functional
[18] = system: HT-29; assay: Cell cycle arrest in human HT-29 cells assessed as accumulation of cells at G1 phase at 350 nM after 24 hrs by propidium iodide staining-based flow cytometric analysis (reference value: 75.1 +/- 1.1%); type: functional
[19] = system: HT-29; assay: Cell cycle arrest in human HT-29 cells assessed as accumulation of cells at S phase at 100 nM after 24 hrs by propidium iodide staining-based flow cytometric analysis (reference value: 12.3 +/- 0.4%); type: functional
[20] = system: HT-29; assay: Cell cycle arrest in human HT-29 cells assessed as accumulation of cells at S phase at 250 nM after 24 hrs by propidium iodide staining-based flow cytometric analysis (reference value: 12.3 +/- 0.4%); type: functional
[21] = system: HT-29; assay: Cell cycle arrest in human HT-29 cells assessed as accumulation of cells at S phase at 350 nM after 24 hrs by propidium iodide staining-based flow cytometric analysis (reference value: 12.3 +/- 0.4%); type: functional
[22] = system: HT-29; assay: Cell cycle arrest in human HT-29 cells assessed as accumulation of cells at G2/M phase at 100 nM after 24 hrs by propidium iodide staining-based flow cytometric analysis (reference value: 11.4 +/- 1.4%); type: functional
[23] = system: HT-29; assay: Cell cycle arrest in human HT-29 cells assessed as accumulation of cells at G2/M phase at 250 nM after 24 hrs by propidium iodide staining-based flow cytometric analysis (reference value: 11.4 +/- 1.4%); type: functional
[24] = system: HT-29; assay: Cell cycle arrest in human HT-29 cells assessed as accumulation of cells at G2/M phase at 350 nM after 24 hrs by propidium iodide staining-based flow cytometric analysis (reference value: 11.4 +/- 1.4%); type: functional
[25] = system: 518A2; assay: Induction of apoptosis in human 518A2 cells at 100 nM after 24 hrs by TUNEL assay relative to control; type: functional
[26] = target: Tubulin (Homo sapiens) (UniProt P68371+Q9H4B7+P0DPH7+P68366+Q13509+Q71U36+P04350+Q3ZCM7+P07437+P68363+Q9BQE3+Q6PEY2+Q13885+Q9BVA1+Q9BUF5); assay: Induction of microtubule disruption in human 518A2 cells at 100 nM after 3 hrs by DAPI staining-based fluorescence microscopic analysis; type: cell-based
Procedure, shortened: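 Microtubule organization in 518A2 melanoma cells was checked by tubulin immunofluorescence staining after 3 h exposure to 100 nM, with DAPI as the nuclear counterstain. Images come from two independent experiments.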

[27] = target: Tubulin (Sus scrofa, UniProt P02554+P02550); assay: Inhibition of porcine brain tubulin polymerization after 2 hrs
[28] = system: 518A2; assay: Effect on F-actin in human 518A2 cells assessed as thick stress fibers formation at 100 nM after 3 hrs by DAPI staining-based fluorescence microscopic analysis; type: cell-based
Procedure, shortened: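 518A2 melanoma cells were treated with 100 nM for 3 h. Filamentous actin was fluorescence-labelled, nuclei were counterstained with DAPI, and the cells were imaged by fluorescence microscopy. Images come from two independent experiments.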

[29] = system: 518A2; assay: Antimigratory activity against human 518A2 cells at 50 nM after 48 hrs by wound healing assay; type: functional, cell-based
[30] = system: 518A2; assay: Induction of apoptosis in human 518A2 cells assessed as caspase-9 activity at 5 uM after 3.5 hrs by Caspase-Glo luminescence assay (reference value: 100 +/- 1.2%); type: functional
[31] = system: 518A2; assay: Induction of apoptosis in human 518A2 cells assessed as accumulation at subG1 phase; type: functional, cell-based
[32] = system: 518A2; assay: Induction of cell cycle arrest in human 518A2 cells; type: functional, cell-based
[33] = system: HT-29; assay: Cell cycle arrest in human HT-29 cells assessed as accumulation of cells at G2/M phase after 24 hrs by propidium iodide staining-based flow cytometric analysis; type: functional

Structure (SMILES)	Activity [1]	pIC50 [1]	pIC50 [2]	pIC50 [3]	pIC50 [4]	pIC50 [5]	pIC50 [6]	pIC50 [7]	pIC50 [8]	pIC50 [9]	pIC50 [10]	Activity [11]	Activity [12]	Activity [13]	Activity [14]	Activity [15]	Activity [16]	Activity [17]	Activity [18]	Activity [19]	other results
N#CC1=C(N)Oc2c(ccc3ccccc23)C1c1cc(F)cc(F)c1 (stereo not drawn)	Dose-dependent effect	7.58	6.75	7.77	7.69	7.49	7.50	7.71	7.33	7.59	7.70	Active	> 68%	7.1%	11.3%	13.4%	40.3%	35.9%	30.8%	20.7%	Activity [20]: 19.2%; Activity [21]: 12.3%; Activity [22]: 31.8%; Activity [23]: 33.6%; Activity [24]: 43.5%; Activity [25]: 67.5%; Activity [26]: Active; I50 [27]: 9.6 µM; Activity [28]: Active; Activity [29]: Active; Activity [30]: 133%; Activity [31]: Active; Activity [32]: inactive; Activity [33]: Dose-dependent effect
N#CC1=C(N)Oc2c(ccc3ccccc23)C1c1cccc([N+](=O)[O-])c1 (stereo not drawn)	Dose-dependent effect	7.44	7.33	7.73	7.59	7.47	7.45	7.90	7.35	7.65	7.93	Active	> 68%	6.1%	13%	12.2%	49.3%	51.7%	39.8%	26.2%	Activity [20]: 22.4%; Activity [21]: 24.1%; Activity [22]: 18.4%; Activity [23]: 12.9%; Activity [24]: 23.9%; Activity [25]: 61.4%; Activity [26]: Active; I50 [27]: 7.1 µM; Activity [28]: Active; Activity [29]: Active; Activity [30]: 114.7%; Activity [31]: Active; Activity [32]: inactive; Activity [33]: Dose-dependent effect
